Screening data: PubChem BioAssay, several laboratories
A selection: hits, their analogues and other compounds. The true share with any hit is near 1.2%.
SR-BI uptake up – activators of SR-BI mediated HDL lipid uptake; CHO ldlA[mSR-BI] cells, DiI-HDL uptake fluorescence, 3 h; 100 = double the neutral-control signal; activation, % at 12.5 µM; 320,000 compounds, 0.096% hits; AID 504775;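 active = mean replicate activation of at least 60% and every replicate at or above 60%; inconclusive = mean or all-replicate condition met, but not both; inactive = mean below 60% and not all replicates reaching 60%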
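Test system: SR-BI-overexpressing, LDLR-lacking CHO cells; Also added: labelled HDL, 10 µg/mL; Measured by: bottom-read cell fluorescence after medium removal, ex 550/em 595 nm; Timing: 3 h uptake period with compound, 37 °C; Buffer or medium: F12, 0.5% BSA, 25 mM HEPES; Doses: single compound concentration, delivered by pin transfer.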
FN deposit inh – fibronectin deposition inhibition. AH1F fibroblasts, Alexa488-fibronectin deposition fluorescence, overnight. inhibition, % at 12.6 µM. 350,000 compounds, 0.086% hits. AID 743247;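 active = mean inhibition across replicates of 30% or more, regardless of how many single replicates reach that level; inconclusive = mean under 30% yet at least half of replicates reach 30%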
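Material – AH1F fibroblast monolayer, labelled fibronectin deposition · Reagent – labelled fibronectin 24 nM · Timing – 1 h adhesion, overnight exposure · Measured by – fluorescence at 485 nm excitation, 525 nm emission · Read-out – inhibition of fibronectin deposition signal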
CaV13 FRET inh – Disruptors of the CACNA1D IQ motif to Ca2+-dependent inactivation inhibitor domain association, primary screening, Förster resonance energy transfer in intact living …; HEK cells, CFP/YFP FRET ICDI-IQ, plate reader, 10 min; percent FRET-ratio fall versus neutral wells; inhibition, % at 12.3 µM; 340,000 compounds, 0.098% hits;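 active = mean replicate inhibition of at least 30% and at least 1% of replicates passing that level; inconclusive = only one of the two criteria is met; inactive = neither criterion is met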
SR-BI DiI inh – blocks mouse SR-BI lipid uptake from DiI-HDL. ldlA[mSR-BI] CHO cells, DiI-HDL uptake fluorescence, 3 h. 320,000 compounds, 0.96% hits. inhibition, % at 12.5 µM. Q61009;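 active = mean replicate inhibition of at least 70% and a set share of replicates each scoring 70 or more; inconclusive = meets just one of the two criteria; inactive = fails both criteria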
Target sequence (Q61009 whole entry, looked up): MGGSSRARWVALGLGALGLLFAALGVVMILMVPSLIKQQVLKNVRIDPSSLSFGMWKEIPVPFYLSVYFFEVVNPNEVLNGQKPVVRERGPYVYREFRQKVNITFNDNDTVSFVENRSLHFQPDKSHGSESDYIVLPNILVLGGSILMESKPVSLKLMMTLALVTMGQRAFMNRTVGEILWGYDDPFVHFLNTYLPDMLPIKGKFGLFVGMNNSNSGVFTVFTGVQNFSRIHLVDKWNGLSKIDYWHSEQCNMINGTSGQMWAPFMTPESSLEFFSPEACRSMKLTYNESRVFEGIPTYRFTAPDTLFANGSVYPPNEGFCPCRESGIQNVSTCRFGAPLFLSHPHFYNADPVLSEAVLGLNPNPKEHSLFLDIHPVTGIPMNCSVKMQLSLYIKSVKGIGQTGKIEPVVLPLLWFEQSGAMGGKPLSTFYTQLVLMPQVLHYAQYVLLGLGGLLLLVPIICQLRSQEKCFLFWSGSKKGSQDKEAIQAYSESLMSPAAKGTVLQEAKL
Efflux pump inh – inhibitors of Candida antifungal efflux pumps expressed in yeast; S. cerevisiae Candida pump triplex, Nile Red efflux; inhibition, % at 10 µM; 330,000 compounds, 0.44% hits;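 active = plate passing quality check with inhibition over a set limit, or well fluorescence over plate mean plus 4 SD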;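 also: Nile Red retained in pooled yeast measured as flow cytometry median fluorescence; higher means more Nile Red kept so more efflux inhibition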
Hits are given with their value; n = inactive; u = inconclusive; x = not tested or not shown; + = active, no number; ! = not active in a repeat.

SMILES	SR-BI uptake up	FN deposit inh	CaV13 FRET inh	SR-BI DiI inh	Efflux pump inh
Cc1cccc(NC(=S)NCc2cccn2C)c1	n	n	n	n	n
CCOC(=O)/C(=N/Nc1ccccc1)c1csc(Nc2ccccc2)n1	n	n	n	95	n
Cc1ccc(NC(=S)Nc2cccc3cnccc23)cc1C	n	n	n	75.0	n
COC(=O)Cn1c2ccccc2c2nc3ccccc3nc21	n	n	n	98.3	n
N#C[C@@H]1[C@@H](c2ccc(C#Cc3cccnc3)cc2)[C@@H](CO)N1C(=O)NC1CCCC1	x	n	x	x	x
COc1c(F)c(F)c(C(=O)Nc2ccc(NC(=O)c3ccco3)cc2)c(F)c1F	n	x	n	73.6	n
Cc1nc2ccc(S(=O)(=O)Nc3ccc(-c4nc5cccnc5s4)cc3)cc2s1	n	n	139	n	n
COc1cc2c(cc1NC(=O)c1cccc(Br)c1)CCCC2	n	x	n	73	n
O[C@@H](c1cc(C(F)(F)F)nc2c(C(F)(F)F)cccc12)[C@H]1CCCCN1	n	n	n	n	n
CCS(=O)(=O)Nc1ccc2c(c1)C(=O)N(C)C[C@H](OC)[C@H](C)CN(CC1CCCC1)[C@@H](C)CO2	x	n	x	x	x
O=C(C[C@@H]1CC[C@@H]2[C@H](COC[C@H](O)CN2S(=O)(=O)c2ccccc2)O1)N1CCOCC1	x	n	x	x	x
COc1cc(OC)c(-c2nc3ccccc3s2)cc1OC	n	n	n	71	n
CCCCC(CCC(=O)O)(C(=O)OCC)c1csc(Nc2ccccc2)n1 (configuration not stated)	n	x	x	n	n
COC(=O)COc1cc(Br)c(/C=C2/SC(=O)N(CC(=O)N3CCCC3)C2=O)cc1OC	n	n	n	82	n
O=C(CN1CCCC1)Nc1ccc(Oc2ccc(NC(=O)CN3CCCC3)cc2)cc1	n	30.2	n	n	n
COc1cc2sc3ccc(-c4ccc5[nH]ccc5c4)cc3c(=O)c2cc1OC	n	n	n	75	n
COc1cccc(NC(=O)c2cc(C(=O)Nc3cccc(OC)c3)n(C)n2)c1	n	x	x	78	n
CC(=O)c1sc(Nc2cccc3ccccc23)nc1C	n	n	n	n	n
CCCOc1ccc(C(F)(F)F)cc1NC(=O)c1cc(C)on1	n	n	n	72	n
CC(C)NC(=O)Nc1cccc2c1O[C@@H](CN(C)C(=O)NC(C)C)[C@H](C)CN(C)C2=O	x	n	x	x	x
O=C(Nc1ccc(NC(=O)c2cc3ccccc3o2)cc1)c1ccc2c(c1)OCCO2	n	n	n	73.2	n
CCN1CCN(c2ccc(NC(=O)c3cccc(S(=O)(=O)N4CCCC4)c3)cc2)CC1	n	x	n	n	n
COc1cc(NC(=O)c2ccc(Cl)cc2Cl)ccc1NC(=O)c1cccs1	n	n	n	73.3	n
O=C(Nc1cccc(Cl)c1)Nc1nc(-c2ccccc2)cs1	n	n	n	75.9	n
O=C(N/N=C/c1ccc(-c2cccc([N+](=O)[O-])c2)o1)c1ccccc1O	n	n	n	n	n
SMILES	SR-BI uptake up	FN deposit inh	CaV13 FRET inh	SR-BI DiI inh	Efflux pump inh
N#Cc1c(NC(=O)CN2CCN(C(=O)c3ccco3)CC2)sc2c1CCCCC2	n	n	n	82.6	n
CCN(CC)C(=O)C1CCCN(c2ccc([N+](=O)[O-])cc2/C=N/NC(=O)c2cccc([N+](=O)[O-])c2)C1 (configuration not stated)	n	n	x	90	n
Cc1ccc(S(=O)(=O)N2CC[C@H]3[C@H](CO)Nc4ccc(-c5cccc(C(=O)N(C)C)c5)cc4[C@H]32)cc1	x	30.6	x	x	x
CN(C)CCCNS(=O)(=O)c1ccc(N2CCC(c3ccc(Cl)cc3)=N2)cc1	x	41	n	x	n
COc1cccc(NC(=O)c2cc(-c3cccnc3)nc3c(Cl)cccc23)c1	n	n	n	82	n
COc1ccc(CCNC(=S)N2CCC(C(=O)c3ccc(F)cc3)CC2)cc1OC	n	n	n	80	n
O=S(=O)(c1ccc(Br)cc1)N1CCCN(Cc2ccccc2F)CC1	n	n	n	n	6.8
COc1ccc(CN2CCc3ccc(NC(=O)CCc4ccccc4OC)cc3C2)c(O)c1	n	n	n	72	n
Cc1ccc(-n2c(=O)[nH]c3c(oc4ccccc43)c2=O)cc1	n	31	n	n	n
O=C(Nc1nccs1)c1cc(-c2ccco2)nc2ccccc12	n	n	n	n	n
Cc1cc(-c2ccccc2)nc(N/N=C/c2ccc(O)cc2O)n1	n	n	n	u	n
CO[C@@H]1CN(C)C(=O)c2ccc(NC(=O)c3ccccc3)cc2OC[C@@H](C)N(C(=O)CN(C)C)C[C@H]1C	x	n	x	x	x
Cc1cc(C(=O)CSc2nc(N)cc(=O)[nH]2)c(C)n1CCc1ccc(F)cc1	n	x	x	89.8	n
CCOC(=O)Nc1cc(C(=O)OCC)c(C)nc1C	n	x	x	n	n
O=C(Nc1ccc2ncccc2c1)Nc1ccc2ncccc2c1	n	n	n	n	n
COc1ccc(C)cc1NC(=O)NNC(=O)c1ccoc1C	n	n	n	n	n
O=C(COc1ccc(Cl)cc1Cl)N/N=C/c1cccnc1	n	n	n	n	n
COc1ccc(CNC(=O)CN(C(=O)c2csnn2)c2cccc3c2CCCC3)cc1	n	n	n	76	n
Cc1cccc(NC(=O)Nc2ccc(S(=O)(=O)Nc3onc(C)c3C)cc2)c1	n	37	n	n	n
O=C(Nc1ccc(Cl)cc1)Nc1nc(-c2ccccc2)cs1	n	n	n	n	n
CC(C)[C@@H]1COCc2cn(nn2)CC[C@@H](Cc2ccc(Cl)cc2)C(=O)N1	x	n	x	x	x
COc1ccc([C@H]2CC(=O)C=C(c3cccc4c3Oc3ccccc3S4)C2)cc1OC	n	n	n	80	n
COCC(=O)N1CC2(C1)[C@@H](c1ccc(C3=CCCC3)cc1)[C@H](CO)N2C(=O)COC	x	n	x	x	x
COC(=O)c1sc2nc3c(cc2c1N)COC(C)(C)C3	170	x	x	n	n
O=C(c1ccccc1)c1cc(Cl)ccc1N1C(=O)C=CC1=O	n	50	n	n	x
COc1ccc(-c2ccc3c(c2)[C@@H]2[C@@H](CCN2C(=O)C2CCOCC2)[C@@H](CO)N3C)cc1	x	n	x	x	x
C[C@H](CO)N1C[C@H](C)[C@@H](CN(C)Cc2ccc(F)cc2)OCc2ccccc2-c2c(n(C)c3ccccc23)C1=O	x	n	x	x	x
CCc1nc(SCC(=O)Nc2nnc(CC(C)C)s2)n[nH]1	n	n	n	n	n
